Screens deposited in PubChem by Broad Institute.
PGC1a acetyl inh: PGC1a acetylation modulation, inhibitor mode; U2OS PGC1a acetylation, AlphaScreen anti-acetyl-lysine; with virally co-expressed GCN5 acetyltransferase; inhibition, % at 15.6 µM; hit rate 0.17% among 350,000; AID 651687;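 active = every replicate shows inhibition of at least 40%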;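 note: 0% = neutral control wells and 100% = positive control wells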
HIV Env fusion: blocks HIV Env-driven cell-cell fusion; HeLa-JRFL Env/CEM21 cell fusion, luciferase; inhibition, % at 12.3 µM; hit rate 1.1% among 360,000;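 active = mean replicate inhibition score of at least 50 and every replicate individually at or above 50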;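 note: 0% = plate neutral controls and 100% = maraviroc near 300 nM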
Ecoli rRNA inh: inhibitors of bacterial rRNA selective over humanized ribosomes | E. coli WT GFP vs humanized-ribosome RFP mutants, fluorescence, 24 h; hits give low values; DMSO median 0, no signal -100 | GFP signal change (wild-type ribosome), % (test concentration not listed) | hit rate 1.6% among 350,000 | AID 720706;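 active = significant combined selectivity score with lowered wild-type GFP, culture density cut under 30%, mutant RFP and density less affected; inactive = any of these conditions unmet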
Cneo AK release: causes C. neoformans cell lysis. adenylate kinase release luminescence, 4 h; normalised: neutral wells 0, clomiphene wells 100. lysis activity, % at 15 µM. hit rate 0.2% among 360,000. AID 651654;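 active = mean lysis activity across replicates of at least 80%, whatever share of replicates individually reach that level; inactive = mean lysis activity below 80%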
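Signal: Adenylate kinase release luminescence | Assay system: Log-phase Cryptococcus neoformans yeast cells | Input: Cells at 5 × 10^6 per mL | Buffer or medium: Fresh YPD growth medium | Compound: Single dose | Schedule: Static 4 h at 37 °C with compound, 1 h detection | Controls: Clomiphene | Read-out: Luminescence rise reflecting yeast cell lysis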
ERAP1 HTS inh: inhibitors of human ERAP1 aminopeptidase; Q9NZ08; recombinant ERAP1, Leu-AMC fluorescence, 60 min; hit rate 0.15% among 340,000; inhibition, % at 10.7 µM;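 active = mean replicate inhibition of at least 30%, or all replicates individually reaching that 30% level; inactive = mean below 30% and not every replicate reaching it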;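 note: 0% = neutral control wells and 100% = L-leucinethiol positive control wells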
FGF22 binding: shifts melting point of recombinant human FGF22. AID 651658. activity (Tm shift, normalised), % at 9.99 µM. recombinant FGF22 thermal shift, SYPRO orange fluorescence; percent of sucrose octasulfate shift, DMSO zero. hit rate 1.5% among 340,000. Q9HCT0;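 active = mean Tm shift, scaled 0 neutral to 100 positive control, at about 1.3% or above, every replicate too, limit read from the data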
An asterisk follows results filed as active; ? = inconclusive; . = no result shown; [ ] = remark or other dose. A selection: hits, their analogues and other compounds. The true share with any hit is near 3.5%.

SMILES	PGC1a acetyl inh	HIV Env fusion	Ecoli rRNA inh	Cneo AK release	ERAP1 HTS inh	FGF22 binding
Cc1csc2ncnc(N3CCN(S(=O)(=O)c4cccc(C(F)(F)F)c4)CC3)c12	3	57*	-3	-6	2	0
CCOc1ccc(CCNC(=O)c2cc3sccc3n2CC)cc1OCC	11	65*	.	-1	.	.
O=C1C(=C(c2ccccc2)N2CCOCC2)Cc2ccccc21	.	-465	-22*	.	0	-1
Oc1c(Br)cc(Br)cc1C=NCc1ccccc1	-6	9	-13	.	6	1
CCCCn1nnc(NC(=O)COc2ccc(Cl)c(C)c2)n1	8	-82	.	.	.	.
N#Cc1sc2nc3c(c(-c4ccco4)c2c1N)CCCC3	4	.	.	1	.	.
COc1cccc2sc3cc(C#Cc4ccccn4)ccc3c(=O)c12	10	-25	-1	0	1	0
CCN(C(=O)c1cc2c(=O)n3cccc(C)c3nc2n1CCCOC)C1CCCCC1	7	14	-13	6	50*	0
CC(C)Cc1nnc(NS(=O)(=O)c2ccccc2)s1	-2	-9	-17*	0	0	0
C[C@H](CO)N1C[C@H](C)[C@@H](CN(C)Cc2cccnc2)Oc2cc(/C=C/c3ccccc3)ccc2S1(=O)=O	-4	.	-3	.	-8	0
c1ccn2cc(-c3ccc4c(c3)OCCO4)nc2c1	5	31	-12	.	1	43*
CCc1cccc(CC)c1NC(=O)C(NS(=O)(=O)c1cccs1)c1ccccc1 (stereo not given)	-5	-7	.	-2	.	.
COC(=O)COc1ccc(Cl)cc1C1Nc2ccccc2C(=O)N1c1ccc(OC)cc1 (stereo not given)	0	.	-25*	0	-3	0
NC(=O)CC(NC(=O)Cc1ccc(Br)cc1)c1ccc(N2CCC(Br)CC2)c([N+](=O)[O-])c1 (stereo not given)	5	63*	4	-1	1	0
O=C(Nc1ccc(N2CCN(C(=O)c3ccc(Cl)cc3)CC2)cc1)c1ccc2c(c1)OCCO2	4	86*	.	2	.	.
Cc1cc(NC(=O)c2n[nH]c(=O)c3ccccc23)ccc1Br	.	-7	20	.	-1	0
CC(C)(C)c1ccccc1OCCCCCn1ccnc1	-24	9	-55*	.	5	44*
CC(C)NC(=O)C1CCN(C2CCN(C(=O)C3=CCCC3)CC2)CC1	.	4	13	.	-5	0
CN(C)/C=C/C(=O)c1ccc(Cl)cc1Cl	2	20	-28	.	0	0
O=C(COC(=O)CNC(=O)c1ccccc1Cl)Nc1ncc(C(F)(F)F)cc1Cl	.	-31	.	.	.	.
C[C@H]1CN([C@@H](C)CO)C(=O)c2cc(-c3cncnc3)cnc2O[C@H]1CN(C)C(=O)CN1CCOCC1	17	.	6	-2	4	0
Cc1ccc(-c2ccc(=O)[nH]n2)cc1	9	56*	.	.	.	.
COc1c(Br)cc([N+](=O)[O-])c(OC)c1C(=O)NC(=O)Nc1c(Cl)cccc1Cl	0	-24	-38*	0	1	0
CC(C)NC(=O)Nc1cccc2c1O[C@H](CN(C)C)[C@H](C)CN([C@@H](C)CO)C2=O	-1	23[16.7 µM]	3	92*	-2	0
COCC(=O)N1CC2(CN(Cc3ccc(Cl)cc3)C2)c2c([nH]c3cc(OC)ccc23)[C@H]1CO	-7	.	-5	.	.	.
SMILES	PGC1a acetyl inh	HIV Env fusion	Ecoli rRNA inh	Cneo AK release	ERAP1 HTS inh	FGF22 binding
COc1ccc(NC(=S)N/C(=N/S(=O)(=O)c2ccc(C)cc2)c2ccccc2)cc1	1	0	4	-1	3	43*
Cc1ccc(CC(=O)Nc2ccncc2)cc1	5	?	11	0	1	44*
CC(NS(=O)(=O)OCC(Cl)(Cl)Cl)c1ccc(Br)cc1 (stereo not given)	.	.	-23*	3	3	43*
CCN(CC)S(=O)(=O)c1cc(NC(=O)CCNC(=O)c2ccco2)ccc1C	1	59*	-5	0	1	0
CO[C@H](CN(C)S(=O)(=O)c1cccc(Cl)c1)[C@@H](C)CN([C@H](C)CO)S(=O)(=O)c1ccc(Cl)cc1	-7	17[16.7 µM]	-3	-4	-3	0
CCN1CCN(C(=O)c2cc(S(=O)(=O)Nc3ccc(S(C)(=O)=O)cc3)ccc2Cl)CC1	.	-4	18	.	1	0
O=C(CN1CCN(c2ccc(O)cc2)CC1)Nc1cc(S(=O)(=O)N2CCCC2)ccc1Cl	-15	23	-21*	.	0	-1
CCn1c(=S)sc2c(=O)n(-c3ccccc3)c(=S)[nH]c21	-6	-5	-30*	.	3	0
Cc1onc(-c2c(Cl)cccc2Cl)c1C(=O)N1CCCCC1	-1	5	2	-4	-2	0
O=C1N/C(=N\c2ccccn2)SC1Cc1ccccc1Cl (stereo not given)	.	-3	1	.	.	0
CN(C)CC#Cc1cccc(-c2nc(C(=O)O)cc3c2[C@@H](CCO)N(S(=O)C(C)(C)C)C3)c1 (stereo not given in full)	6	-11	24	-1	1	0
C[C@@]12C(=O)N(c3cccc(Cl)c3)C(=O)N1[C@H](c1ccc(Cl)cc1)[C@@H]1C(=O)N(C3CCCCC3)C(=O)[C@@H]12	.	103*	6	0	.	0
N=c1c(C(=O)NCC2CCCO2)cc2c(=O)n3ccccc3nc2n1C1CCCCC1 (stereo not given)	5	-8	10	1	121*	0
O=C(OCC(=O)N1CCc2ccccc21)c1nc(Cl)ccc1Cl	.	19	-19	.	2	44*
CC(C)(C)n1nnnc1C(c1cccc(C#N)c1)N1CCCCCC1 (stereo not given)	-18	94*	.	3	.	.
Cc1ccc(C)c(OCC(=O)Nc2c[nH]c(=O)[nH]c2=O)c1	.	57*	10	.	-2	0
COc1cccc(NC(=O)CN(C)CC(=O)Nc2ccccc2-c2ccccc2)c1	.	32	-24*	-1	6	0
Cc1ccc(NS(=O)(=O)c2ccc(CCC(=O)N3CCCC3)cc2)cc1	-12	25	-6	.	-1	0
COc1ccc([C@@H]2[C@@H]3C(=O)N(C(C)(C)C)C(=O)[C@@H]3[C@]3(Cc4ccc(Cl)cc4)C(=O)N(c4cccc(Br)c4)C(=O)N23)cc1	6	78*	11	0	-2	0
CC(C)NC(=O)Nc1ccc2c(c1)C(=O)N([C@@H](C)CO)C[C@H](C)[C@@H](CN(C)C(=O)CCC(F)(F)F)OCCCC[C@H](C)O2	-2	15[16.7 µM]	0	96*	0	0
